Reference: publication PMC2753677 (Biochemistry, 2009)
Entries after “also recorded” stand apart in the source; their conditions may differ. Each block holds one molecule with its values, some of them ahead of it.

Columns and labels:
[1] = test system: CypA-induced chemotaxis of mouse CD4+ T cells; assay: Boyden chamber chemotaxis assay, CypA-induced; type: cell-based; settings: 2 μM compound, 100 ng/ml CypA, activated mouse CD4+ T cells, 50 min
Method in brief: (§1)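 Mouse spleen cells (3×10^6/well) stimulated overnight with ConA 10 μg/ml in Click's medium + 5% FCS, 37°C, 5% CO2; CD4+ T cells isolated by MACS negative depletion. 104 cells placed in upper wells of 48-well Boyden chamber (5-μm polycarbonate membrane). Lower wells: RPMI-1640 + 1% BSA with recombinant human CypA or recombinant CypB. Test compound added to top and bottom wells. 50 min, 37°C. Membrane Wright-Giemsa stained; chemotactic index = migrated cells/mean medium-alone.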

Par14 = Par14 (Homo sapiens, UniProt Q9Y237); assay: PPIase inhibition, Par14; type: biochemical
Par14, sequence (Q9Y237 whole entry): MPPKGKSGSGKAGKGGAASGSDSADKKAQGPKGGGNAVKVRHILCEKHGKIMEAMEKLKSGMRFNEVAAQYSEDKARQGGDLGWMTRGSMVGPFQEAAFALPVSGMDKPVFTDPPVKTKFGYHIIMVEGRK

[2] = test system: CypB-induced chemotaxis of mouse CD4+ T cells; assay: Boyden chamber chemotaxis assay, CypB-induced; type: cell-based; settings: 2 μM compound, 200 ng/ml CypB, activated mouse CD4+ T cells, 50 min
Method in brief: as §1

Human CypB = Human CypB (Homo sapiens, UniProt P23284); assay: protease-free PPIase assay, CypB; type: biochemical; settings: up to a concentration of 30 μM
Human CypB, sequence (P23284 34-216): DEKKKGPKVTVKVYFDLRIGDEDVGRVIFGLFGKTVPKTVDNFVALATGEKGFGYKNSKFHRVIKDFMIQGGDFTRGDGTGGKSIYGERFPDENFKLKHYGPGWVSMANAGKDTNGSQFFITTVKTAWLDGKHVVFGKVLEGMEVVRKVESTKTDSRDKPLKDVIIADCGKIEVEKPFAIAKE

mouse (His)6-CypC = mouse (His)6-CypC (Mus musculus, UniProt P30412); assay: protease-free PPIase assay, CypC; type: biochemical
mouse (His)6-CypC, sequence (P30412 whole entry): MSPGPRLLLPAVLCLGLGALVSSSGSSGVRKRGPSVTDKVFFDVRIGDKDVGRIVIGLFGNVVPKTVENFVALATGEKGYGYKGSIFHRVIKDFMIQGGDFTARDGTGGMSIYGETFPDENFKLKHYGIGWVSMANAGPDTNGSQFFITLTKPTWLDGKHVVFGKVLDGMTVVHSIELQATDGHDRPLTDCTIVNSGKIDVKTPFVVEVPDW

[3] = ITC control titration of CsA with compound 1; type: binding; settings: syringe 1, cell CsA; n.s. = no signal of heat formation
[4] = test system: RANTES-induced migration of mouse CD4+ T cells; assay: Boyden chamber chemotaxis assay, RANTES-induced; type: cell-based; settings: 1 ng/ml mouse RANTES, activated mouse CD4+ T cells (data not shown)
CypA [5] = biological target: T1, CypA (Homo sapiens, UniProt P62937); assay: isothermal titration calorimetry; type: binding
T1 sequence (P62937 whole entry): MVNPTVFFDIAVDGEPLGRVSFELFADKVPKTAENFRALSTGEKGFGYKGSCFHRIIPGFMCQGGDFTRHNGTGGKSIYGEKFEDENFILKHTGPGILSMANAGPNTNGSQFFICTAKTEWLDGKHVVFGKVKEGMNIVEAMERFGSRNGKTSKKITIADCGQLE

FKBP12 = FKBP12 (Homo sapiens, UniProt P62942); assay: PPIase inhibition, FKBP12; type: biochemical
FKBP12, sequence (P62942 whole entry, species assumed): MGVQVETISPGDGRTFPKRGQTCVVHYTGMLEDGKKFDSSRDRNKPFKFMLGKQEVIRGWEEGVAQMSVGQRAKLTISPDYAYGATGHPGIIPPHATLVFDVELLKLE

CypA [6] = biological target: T1, CypA; assay: protease-free PPIase assay, CypA; type: biochemical; settings: 35 mM HEPES pH 7.8, 283 K, Suc-Ala-Ala-Pro-Phe-pNA 60 μM

Molecule: O=C(c1cc(-c2cc(F)cc([N+](=O)[O-])c2O)cc([N+](=O)[O-])c1O)C1CCc2ccccc21 (stereo not shown) [Compound 1]
inhibition of CypA-induced chemotaxis [1]: almost completely; also recorded: specifically inhibited
influence on Par14 (Par14): does not influence
effect on CypB-induced chemotaxis [2]: barely impacted; also recorded: not influenced
response of PPIase activity of CypB (Human CypB): did not respond
Ki (mouse (His)6-CypC; CypC, 35 mM HEPES pH 7.8, 283 K, Suc-Ala-Ala-Pro-Phe-pNA 60 μM): > 100 µM
response of PPIase activity of CypC (mouse (His)6-CypC; up to a concentration of 30 μM): did not respond
KA [3]: n.s.
effect on RANTES-induced cell migration [4]: not impacted
association constant KA (CypA [5]; competition ITC approach, calculated by eq. 2, 293 K): 44000 M⁻¹
binding enthalpy ΔH (CypA [5]; competition ITC approach, calculated by eq. 3, 293 K): -2.8 kcal/mol
Kd (CypA [5]; read-out: dissociation constant KD, ITC probe of CsA/compound 1 competition): 22.6 µM
Ki (FKBP12): 38 ± 8 µM

Ki (CypA [6]): 0.0024 ± 0.0003 µM
Molecule: [O-(CF-NH(CH2)2NHC(O)CH2-)D-Ser]^8CsA
